Assays:
Conditions in all cases: in vivo
Oryctolagus cuniculus [1] = assay: Cerebral biodistribution pattern of [123I]- ligand was evaluated in frontal cortex of anesthetized rabbit after Intravenous injection of 50 uCi after 4 hr; assay type: ADME, organism-based
How it was run: (§1)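 Male New Zealand white rabbits (2.5–3.5 kg), anesthetized with xylazine 5 mg/kg plus ketamine 30 mg/kg im, given 50 µCi radioligand (specific activity >5000 Ci/mmol) iv via ear vein. Euthanized at set times by pentobarbital 200 mg/kg im, n = 3/time point. Organs removed and weighed, gamma-counted, decay/weight corrected; expressed as % ID x kg body weight/g tissue, mean ± SEM.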

Oryctolagus cuniculus [2] = assay: Biodistribution pattern of [123I]- ligand was evaluated in spleen of anesthetized rabbit after Intravenous injection of 50 uCi after 1 hr; assay type: ADME, organism-based; how it was run: as §1
Oryctolagus cuniculus [3] = assay: Cerebral biodistribution pattern of [123I]- ligand was evaluated in hypothalamus of anesthetized rabbit after Intravenous injection of 50 uCi after 1 hr; assay type: ADME, organism-based; how it was run: as §1
Oryctolagus cuniculus [4] = assay: Cerebral biodistribution pattern of [123I]- ligand was evaluated in frontal cortex of anesthetized rabbit after Intravenous injection of 50 uCi after 6 hr; assay type: ADME, organism-based; how it was run: as §1
Oryctolagus cuniculus [5] = assay: Biodistribution pattern of [123I]- ligand was evaluated in spleen of anesthetized rabbit after Intravenous injection of 50 uCi after 4 hr; assay type: ADME, organism-based; how it was run: as §1
Oryctolagus cuniculus [6] = assay: Biodistribution pattern of [123I]- ligand was evaluated in right ventricular muscle of anesthetized rabbit after Intravenous injection of 50 uCi after 6 hr; assay type: ADME, organism-based, Muscle tissue; how it was run: as §1
Oryctolagus cuniculus [7] = assay: Biodistribution pattern of [123I]- ligand was evaluated in left ventricular muscle of anesthetized rabbit after Intravenous injection of 50 uCi after 5 min; assay type: ADME, organism-based, Muscle tissue
How it was run: (§2)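 Male New Zealand white rabbits, 2.5–3.5 kg, anesthetized with 5 mg/kg xylazine plus 30 mg/kg ketamine im. Each received 50 uCi radioligand (specific activity > 5000 Ci/mmol) iv via ear vein. Animals were killed with 200 mg/kg pentobarbital im at the set time. Blood was drawn by intracardiac puncture and organs weighed. Gamma counting was decay-corrected, expressed as %ID x kg body weight/g tissue, mean ± SEM, n = 3/time point.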

Oryctolagus cuniculus [8] = assay: Biodistribution pattern of [123I]- ligand was evaluated in muscle of anesthetized rabbit after Intravenous injection of 50 uCi after 4 hr; assay type: ADME, organism-based, Muscle tissue; how it was run: as §2
Oryctolagus cuniculus [9] = assay: Biodistribution pattern of [123I]- ligand was evaluated in left atrial muscle of anesthetized rabbit after Intravenous injection of 50 uCi after 1 hr; assay type: ADME, organism-based, Muscle tissue; how it was run: as §2
Oryctolagus cuniculus [10] = assay: Biodistribution pattern of [123I]- ligand was evaluated in spleen of anesthetized rabbit after Intravenous injection of 50 uCi after 5 min; assay type: ADME, organism-based; how it was run: as §1
Oryctolagus cuniculus [11] = assay: Biodistribution pattern of [123I]- ligand was evaluated in spleen of anesthetized rabbit after Intravenous injection of 50 uCi after 6 hr; assay type: ADME, organism-based; how it was run: as §1
Oryctolagus cuniculus [12] = assay: Biodistribution pattern of [123I]- ligand was evaluated in right atrial muscle of anesthetized rabbit after Intravenous injection of 50 uCi after 6 hr; assay type: ADME, organism-based, Muscle tissue; how it was run: as §1
Oryctolagus cuniculus [13] = assay: Biodistribution pattern of [123I]- ligand was evaluated in left atrial muscle of anesthetized rabbit after Intravenous injection of 50 uCi after 5 min; assay type: ADME, organism-based, Muscle tissue; how it was run: as §2
Oryctolagus cuniculus [14] = assay: Biodistribution pattern of [123I]- ligand was evaluated in intestine of anesthetized rabbit after Intravenous injection of 50 uCi after 6 hr; assay type: ADME, organism-based; how it was run: as §2
Oryctolagus cuniculus [15] = assay: Biodistribution pattern of [123I]- ligand was evaluated in blood of anesthetized rabbit after Intravenous injection of 50 uCi after 6 hr; assay type: ADME, organism-based; how it was run: as §2
Oryctolagus cuniculus [16] = assay: Biodistribution pattern of [123I]- ligand was evaluated in lung of anesthetized rabbit after Intravenous injection of 50 uCi after 6 hr; assay type: ADME, organism-based; how it was run: as §2
Oryctolagus cuniculus [17] = assay: Biodistribution pattern of [123I]- ligand was evaluated in spleen of anesthetized rabbit after Intravenous injection of 50 uCi after 24 hr; assay type: ADME, organism-based; how it was run: as §1
Oryctolagus cuniculus [18] = assay: Biodistribution pattern of [123I]- ligand was evaluated in left atrial muscle of anesthetized rabbit after Intravenous injection of 50 uCi after 6 hr; assay type: ADME, organism-based, Muscle tissue; how it was run: as §2
Oryctolagus cuniculus [19] = assay: Biodistribution pattern of [123I]- ligand was evaluated in fat of anesthetized rabbit after Intravenous injection of 50 uCi after 5 min; assay type: ADME, organism-based, Adipose tissue; how it was run: as §2
Oryctolagus cuniculus [20] = assay: Cerebral biodistribution pattern of [123I]- ligand was evaluated in frontal cortex of anesthetized rabbit after Intravenous injection of 50 uCi after 24 hr; assay type: ADME, organism-based; how it was run: as §1
Oryctolagus cuniculus [21] = assay: Cerebral biodistribution pattern of [123I]- ligand was evaluated in frontal cortex of anesthetized rabbit after Intravenous injection of 50 uCi after 5 min; assay type: ADME, organism-based; how it was run: as §1
Oryctolagus cuniculus [22] = assay: Biodistribution pattern of [123I]- ligand was evaluated in liver of anesthetized rabbit after Intravenous injection of 50 uCi after 6 hr; assay type: ADME, organism-based; how it was run: as §2
Oryctolagus cuniculus [23] = assay: Biodistribution pattern of [123I]- ligand was evaluated in blood of anesthetized rabbit after Intravenous injection of 50 uCi after 5 min; assay type: ADME, organism-based; how it was run: as §2
Oryctolagus cuniculus [24] = assay: Cerebral biodistribution pattern of [123I]- ligand was evaluated in hypothalamus of anesthetized rabbit after Intravenous injection of 50 uCi after 24 hr; assay type: ADME, organism-based; how it was run: as §1
Oryctolagus cuniculus [25] = assay: Biodistribution pattern of [123I]- ligand was evaluated in muscle of anesthetized rabbit after Intravenous injection of 50 uCi after 24 hr; assay type: ADME, organism-based, Muscle tissue; how it was run: as §2
Oryctolagus cuniculus [26] = assay: Biodistribution pattern of [123I]- ligand was evaluated in muscle of anesthetized rabbit after Intravenous injection of 50 uCi after 5 min; assay type: ADME, organism-based, Muscle tissue; how it was run: as §1
Oryctolagus cuniculus [27] = assay: Cerebral biodistribution pattern of [123I]- ligand was evaluated in striatum of anesthetized rabbit after Intravenous injection of 50 uCi after 24 hr; assay type: ADME, organism-based; how it was run: as §1

ID x kg of body weight/g of tissue (Oryctolagus cuniculus [1]): 0.06%
ID x kg of body weight/g of tissue (Oryctolagus cuniculus [2]): 0.28%
ID x kg of body weight/g of tissue (Oryctolagus cuniculus [3]): 0.06%
ID x kg of body weight/g of tissue (Oryctolagus cuniculus [4]): 0.05%
ID x kg of body weight/g of tissue (Oryctolagus cuniculus [5]): 0.1%
ID x kg of body weight/g of tissue (Oryctolagus cuniculus [6]): 0.08%
ID x kg of body weight/g of tissue (Oryctolagus cuniculus [7]): 0.52%
ID x kg of body weight/g of tissue (Oryctolagus cuniculus [8]): 0.04%
ID x kg of body weight/g of tissue (Oryctolagus cuniculus [9]): 0.16%
ID x kg of body weight/g of tissue (Oryctolagus cuniculus [10]): 0.39%
ID x kg of body weight/g of tissue (Oryctolagus cuniculus [11]): 0.07%
ID x kg of body weight/g of tissue (Oryctolagus cuniculus [12]): 0.07%
ID x kg of body weight/g of tissue (Oryctolagus cuniculus [13]): 0.36%
ID x kg of body weight/g of tissue (Oryctolagus cuniculus [14]): 0.05%
ID x kg of body weight/g of tissue (Oryctolagus cuniculus [15]): 0.01%
ID x kg of body weight/g of tissue (Oryctolagus cuniculus [16]): 0.71%
ID x kg of body weight/g of tissue (Oryctolagus cuniculus [17]): 0.03%
ID x kg of body weight/g of tissue (Oryctolagus cuniculus [18]): 0.1%
ID x kg of body weight/g of tissue (Oryctolagus cuniculus [19]): 0.008%
ID x kg of body weight/g of tissue (Oryctolagus cuniculus [20]): 0.01%
ID x kg of body weight/g of tissue (Oryctolagus cuniculus [21]): 0.27%
ID x kg of body weight/g of tissue (Oryctolagus cuniculus [22]): 0.03%
ID x kg of body weight/g of tissue (Oryctolagus cuniculus [23]): 0.03%
ID x kg of body weight/g of tissue (Oryctolagus cuniculus [24]): 0.02%
ID x kg of body weight/g of tissue (Oryctolagus cuniculus [25]): 0.05%
ID x kg of body weight/g of tissue (Oryctolagus cuniculus [26]): 0.08%
ID x kg of body weight/g of tissue (Oryctolagus cuniculus [27]): 0.02%
Structure (SMILES): CC(C)(/C=C/I)NC[C@H](O)COc1cccc2[nH]c3ccccc3c12
